Screening results: PubChem, several laboratories
STAT3 blocker = IL-6 driven STAT3 reporter inhibitors, primary screen, U3A cells, luciferase, luminescence, MLSCN library | IL-6 STAT3-luciferase reporter; host cell line lacks STAT1 | inhibition, % at 5.5 µM | 190,000 tested, 0.89% active | AID 862, 2007;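 active means inhibition above the mean inhibition across all screened compounds plus 3 SD, cut at about 44% in these data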;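 further: 0% = DMSO only wells and 100% = 100 µM nifuroxazide control wells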
STAT3 activator = IL-6 driven STAT3 reporter potentiators, primary screen, U3A cells, luciferase, luminescence, MLSCN library; IL-6 STAT3-luciferase reporter; 100% = signal with IL-6 EC80 alone; activation (% of control), % at 5.6 µM; 190,000 tested, 0.91% active; AID 871, 2007;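 active means activation above the screen-wide mean of compound activation plus 3 SD, cut at about 130% in these data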;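 further: 0% = background luminescence of wells with medium and substrate only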
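Test system: Human STAT1-deficient U3A cells with stable STAT3-luciferase reporter | Also added: Interleukin-6, 33 ng/mL | Timing: Compound pre-incubation 1 h before IL-6, then 6 h stimulation at 37 °C | Technique: Luciferase reporter luminescence | Read-out: Percent of IL-6-only median luminescence | Benchmarks: IL-6-only wells as 100% reference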
STAT1 inh = STAT1 signaling inhibitors, primary screen, cell-based, HTS, luciferase reporter; inhibition, % at 5.5 µM; 200,000 tested, 0.35% active; NIH 3T3 STAT1-luciferase reporter, IFN-gamma, luminescence;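 active means inhibition above a set limit, the mean inhibition across all tested compounds plus 3 SD, cut at about 34% in these data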;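 further: 0% = IFN-gamma with DMSO and 100% = IFN-gamma with 300 µM nifuroxazide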
APP 5'UTR act = activators of APP 5'UTR luciferase reporter, primary screen, SH-SY5Y cells; AID 1276, 2008; activation, % at 2 µM; 190,000 tested, 1% active; SH-SY5Y APP 5'UTR luciferase reporter, luminescence; zero percent = DMSO vehicle wells;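 active means activation above a set limit, based on mean plus 3 SD of controls, cut at about 140% in these data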
STAT1 activator = STAT1 signaling activators, primary screen, cell-based, HTS, luciferase reporter; NIH 3T3 STAT1-luciferase reporter, IFN-gamma, luminescence; 100% = IFN-gamma alone, no compound; activation (% of control), % at 5.5 µM; 200,000 tested, 2.6% active; AID 932, 2007;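 active means activation above the screen-wide mean activation plus 3 SD, cut at about 130% in these data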;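 further: raw ratio to IFN-gamma control signal so 100% means no change and 0% no light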
NF-kB expr up = activators of NF-kB expression in neurons, primary screen, cell-based, HTS; human neuronal cells, NF-kB reporter expression; active compounds read high; fold change at 12.5 µM; 190,000 tested, 1.6% active; AID 1239, 2008; in the data active means fold change above about 3.3
STAT1 activ conf = STAT1 signaling activators, confirmation, cell-based, HTS, luciferase reporter; shares compounds with STAT1 activator; NIH 3T3 STAT1-luciferase reporter, IFN-gamma potentiation, luminescence; 100% = IFN-gamma EC80 alone, no compound; activation (% of control), % at 5.7 µM; 1,200 tested, 97% active; AID 1262, 2008;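 active means activation above a set limit carried over from the earlier primary STAT1 screen, cut at about 140% in these data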;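 further: simple ratio to median IFN-gamma plus DMSO wells so 0% means no light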
NFkB act = NF-kB reporter activators, TNF-alpha stimulated, counter-screen for STAT1 activator project, cell-based, HEK293T, luciferase luminescence. shares compounds with STAT1 activator. 100% = TNF-alpha with vehicle only. activation (% of control), % at 5.7 µM. 1,200 tested, 43% active. AID 1306, 2008;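 active means activation above the mean of solvent-only control wells plus 3 SD, set per campaign, cut at about 130% in these data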;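 further: TNF-alpha given at a submaximal dose yielding about 80% of full reporter signal; values are well signal over median control so 100% means no change and 0% no light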
STAT3 act STAT1c = STAT3 reporter activation by STAT1 hits, confirmation, counter-screen for STAT1 activator project, U3A cells, luciferase, luminescence; shares compounds with STAT1 activator; IL-6; cells lack STAT1; 100 = IL-6 alone, no compound effect; activation (% of control), % at 5.7 µM; 1,200 tested, 46% active; AID 1316, 2008;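 active means activation above the solvent-only control well mean plus 3 SD, set per plate batch, cut at about 110% in these data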;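 further: 0% = no luminescence and 100% = median IL-6 plus DMSO wells; higher means more STAT3 reporter activation so hits are non-selective activators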
* = called active by the depositor; / = no result given. Most compounds without a hit are left out; they make up all but 4.9% or so of the library.

SMILES | STAT3 blocker | STAT3 activator | STAT1 inh | APP 5'UTR act | STAT1 activator | NF-kB expr up | STAT1 activ conf | NFkB act | STAT3 act STAT1c
COCC(=O)Nc1c(C(=O)Nc2ccc3c(c2)OCCO3)oc2ccccc12 | 3 | 102 | -88 | 195* | 176* | 2.4 | 176* | 140* | 104
Cc1occc1C(=O)Nc1cccc2ccccc12 | 19 | 86 | -79 | 135* | 172* | 7.7* | 219* | 137* | 110
CCCCOC(=O)Nc1nc2ccccc2s1 | 28 | 79 | -58 | 12 | 153* | 5.4* | 213* | 133 | 105
COc1ccc(-c2cc(CN3C(=O)c4ccccc4C3=O)on2)cc1 | -6 | 109 | -1 | / | 101 | / | / | / | /
O=C(/C=C/c1ccccc1)Nc1ccc(Cl)cn1 | 9 | 100 | -60 | 80 | 156* | 3.2 | 208* | 121 | 95
COc1ccc(NC(=O)/C(Cl)=C(/Cl)S(=O)(=O)Cc2ccccc2)cn1 | -9 | 109 | -137 | -77 | 170* | 0.27 | 160* | 90 | 116*
COc1ccc(C(=O)NC(=S)Nc2ccccc2F)cc1 | 2 | 96 | -66 | 116 | 158* | 3 | 171* | 134* | 100
O=C(CCN1CCOCC1)N/N=C/c1cc(Br)cc(Br)c1O | 0 | 103 | -7 | 13 | 105 | 0.97 | / | / | /
C=CCSc1nncn1/N=C/c1ccc(OC)cc1 | -25 | 125 | -92 | 111 | 184* | 3.4* | 201* | 146* | 133*
O=C(Nc1ccc(F)cc1)NC1CCN(Cc2ccccc2)CC1 | 3 | 98 | 5 | -7 | 95 | 0.9 | / | / | /
CC(C)=CC(=O)Nc1nnc(-c2ccccc2)s1 | 10 | 100 | -69 | 9 | 162* | 3.2 | 196* | 135* | 104
CCOC(=O)NC(=O)COC(=O)c1ccc(Sc2ncn[nH]2)c([N+](=O)[O-])c1 | 0 | 104 | 0 | -17 | 100 | 1.1 | / | / | /
CCC(c1nnc(SCC(=O)NCCc2ccc(OC)c(OC)c2)n1Cc1ccccc1)N(C)C (centres undefined) | 3 | 102 | 6 | 25 | 94 | 1.1 | / | / | /
CCNC(=S)/N=C(\N)Nc1nc(C)c2cc(C)ccc2n1 | -16 | 127 | -91 | 66 | 182* | 2 | 179* | 141* | 125*
CSCC[C@H](NC(=O)OC(C)(C)C)c1nnc(SCc2ccc(F)cc2)o1 | 2 | 100 | -4 | -13 | 104 | 0.76 | / | / | /
Oc1c(C=Nc2ccccc2)sc(=S)n1Cc1ccccc1 | 2 | 104 | -4 | 4 | 104 | 1.3 | / | / | /
Cc1cc(C)c(S(=O)(=O)c2ccccc2)c(OC(=O)c2cc(F)c(F)cc2Cl)n1 | 10 | 94 | 2 | -4 | 98 | 1.1 | / | / | /
O=C(/C(C=Nc1ccc(Br)cc1)=C(/O)c1ccco1)C(F)(F)F | 40 | 66 | -72 | 171* | 166* | 5.7* | 201* | 92 | 84
CCCCC(=O)N/N=C(\C)c1cccc(NC(=O)C2CC2)c1 | -1 | 99 | 1 | 3 | 101 | 1.1 | / | / | /
Cc1ccc(S(=O)(=O)CC(=O)Nc2nc(-c3ccccc3)cs2)cc1 | -1 | 107 | -11 | -8 | 110 | 1.3 | / | / | /
Cc1sc2ncnc(N3CCCCC3)c2c1C | 13 | 94 | 12 | / | 89 | 0.73 | / | / | /
Fc1ccccc1CSc1nnc(-c2cccnc2)o1 | 8 | 101 | -65 | 72 | 161* | 3.5* | 147* | 119 | 110
Brc1csc(/C=N/Nc2nc3ccccc3s2)c1 | -14 | 114 | -101 | 162* | 190* | 4.4* | 248* | 149* | 134*
O=C(NC1=NCCS1)c1sc2ccccc2c1Cl | 2 | 103 | -79 | 146* | 173* | 7.1* | 210* | 130 | 116*
C=CCn1c(SCC(N)=O)nc2scc(-c3ccc(C)o3)c2c1=O | 6 | 105 | -62 | 167* | 155* | 2.8 | 202* | 138* | 129*
SMILES | STAT3 blocker | STAT3 activator | STAT1 inh | APP 5'UTR act | STAT1 activator | NF-kB expr up | STAT1 activ conf | NFkB act | STAT3 act STAT1c
COc1ccccc1OCCn1c(=O)sc2ccccc21 | 17 | 90 | -2 | 20 | 102 | 1.3 | / | / | /
O=C(NCC1CCCO1)c1cccc(Oc2ccc([N+](=O)[O-])cc2Cl)c1 (centres undefined) | 9 | 95 | -1 | -21 | 99 | 0.81 | / | / | /
CC(C)(C)SCCNC(=O)CN(c1ccc(F)cc1)S(=O)(=O)c1ccccc1 | 4 | 101 | 12 | -18 | 88 | 1.1 | / | / | /
Clc1ccc(N2CCN(c3cnc4ccccc4n3)CC2)cc1 | 21 | 83 | -23 | -4 | 122 | 2.1 | / | / | /
Cc1ccc2c(c1)C(c1ccc(F)cc1)N(C(=O)c1cc3ccccc3oc1=O)CC(=O)N2 (centres undefined) | 0 | 100 | -3 | 28 | 102 | 0.61 | / | / | /
CSc1nc(-c2ccccc2)nc(SC)c1C(C)=O | 17 | 87 | -2 | -17 | 101 | 1.2 | / | / | /
Cc1nc(N)sc1N=Nc1ccc(Br)cc1 | -17 | 115 | -63 | 122 | 158* | 7.2* | 214* | 162* | 123*
CCN(CC)CCn1c(NC(=O)c2ccc(C(F)(F)F)cc2)nc2ccccc21 | -5 | 107 | -9 | -9 | 106 | 1.1 | / | / | /
COc1cccc(C(=O)Nc2ccc(C3CC3(Cl)Cl)cc2)c1 (centres undefined) | 16 | 89 | -60 | 94 | 152* | 5.7* | 193* | 143* | 104
c1ccc(-c2nc3c(ccc4ccccc43)[nH]2)nc1 | -33 | 131 | -72 | 111 | 173* | 3.7* | 187* | 120 | 130*
Cc1cccc(/C=C/c2nc3ccccc3c(=O)n2Cc2ccccc2)c1 | 8 | 96 | 1 | -5 | 99 | 0.86 | / | / | /
CCCC(=O)Nc1ccc(-c2nc3cc(C)c(C)cc3o2)cc1 | 14 | 88 | -113 | 53 | 202* | 4.7* | 224* | 141* | 122*
Cc1cccc(NC(=O)Nc2ccc(C#N)cc2)n1 | 26 | 78 | -122 | 16 | 208* | 1.2 | 141* | 136* | 125*
O=C(CCc1nnc(C2CCCCC2)o1)NCCCOc1cccnc1 | 8 | 97 | -1 | 12 | 99 | 1.1 | / | / | /
